Results from different studies.
Each line is one published result; the experiments were not run side by side.
Read-out: cell growth or viability

SMILES	cell line	technique	tested at	time	viability [%]
CC(C)(C)c1cnc(CSc2cnc(NC(=O)C3CCN(CCCCCSc4cccc5c4CN(C4CCC(=O)NC4=O)C5=O)CC3)s2)o1 (stereo not drawn)	HH	CCK-8	0.5 µM	–	0
CCOC(=O)c1nn(-c2cccc(Cl)c2)/c(=N/N=C(\C)c2ccc(NC(=O)c3ccc(Cl)cc3)cc2)s1	HepG2	MTT	0.312 µM	–	3.13
O=C(Nc1ccc(Oc2nnc(-c3ccc(Cl)cc3)c3ccccc23)cc1)c1cccc([N+](=O)[O-])c1	HepG2	MTT	5 µM	24 h	5.16
CCOC(=O)c1nn(-c2cccc(Cl)c2)/c(=N/N=C(\C)c2ccc(NC(=O)c3ccccc3)cc2)s1	HepG2	MTT	78 nM	–	81.9
CC(=NNC(=O)COc1ccc2c(C)c(Cc3ccccc3)c(=O)oc2c1C)c1ccc(Br)cc1	HepG2	MTT	0.4 µg/mL	–	58
CC(=O)Nc1ccc(/C(C)=N/N=c2\sc(C(C)=O)nn2-c2ccc(C)cc2)cc1	HepG2	MTT	5 µM	–	86
O=C(C=Cc1ccccc1)Nc1ccc(Oc2nnc(-c3ccc(Cl)cc3)c3ccccc23)cc1	HepG2	MTT	10 µM	24 h	2.63
CC(=O)c1nn(-c2ccccc2Cl)/c(=N/N=C(\C)c2ccc(NC(=O)c3ccccc3)cc2)s1	HepG2	MTT	10 µM	–	6.13
CC(=NNC(=O)c1ccccc1)c1ccc(Nc2nnc(-c3ccc(Cl)cc3)c3ccccc23)cc1	HepG2	MTT	0.312 µM	24 h	99.6
CC(C)(C)c1cnc(CSc2cnc(NC(=O)C3CCN(C(=O)CCCSc4cccc5c4C(=O)N(C4CCC(=O)NC4=O)C5=O)CC3)s2)o1 (stereo not drawn)	HH	CCK-8	1 µM	–	8.16
S=C(Nc1ccccc1)Nc1ccc(Oc2nnc(-c3ccc(Cl)cc3)c3ccccc23)cc1	HepG2	MTT	2.5 µM	24 h	18
CC(C)(C)c1cnc(CSc2cnc(NC(=O)C3CCN(CCCCCCCCSc4cccc5c4C(=O)N(C4CCC(=O)NC4=O)C5=O)CC3)s2)o1 (stereo not drawn)	HH	CCK-8	50 nM	–	92.6
CC(=NNC(=O)c1ccccc1Cl)c1ccc(Nc2nnc(-c3ccc(Cl)cc3)c3ccccc23)cc1	HepG2	MTT	0.625 µM	24 h	28.3
CC(=O)c1nn(-c2ccc(C)cc2)/c(=N/N=C(\C)c2ccc(NC(=O)c3ccccc3)cc2)s1	HepG2	MTT	2.5 µM	–	6.81
CC(C)(C)c1cnc(CSc2cnc(NC(=O)C3CCN(CCCCCCCCSc4cccc5c4CN(C4CCC(=O)NC4=O)C5=O)CC3)s2)o1 (stereo not drawn)	HH	CCK-8	0.25 µM	–	0
